Reference: ChEMBL document CHEMBL1123435, “Synthesis of 11H-pyridocarbazoles and derivatives. Comparison of their DNA binding and antitumor activity with those of 6H- and 7H-pyridocarbazoles” (1986)

Experiments:
L1210 [1] = assay: Inhibitory activity against L1210 cell culture; assay type: functional; conditions: Mus musculus, read-out: ED50 (the source's name)
Outline: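 L1210 cells in exponential growth (1 × 10⁵/mL) were held for 24 h at 37 °C in RPMI 1640 with 10% fetal calf serum across a range of drug concentrations. Total cells were counted electronically. Duplicate treated cultures were expressed as a percentage of triplicate untreated controls. ED50 came from linear regression of percent residual cells against concentration on a semilog scale.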

Calf thymus DNA = assay: Binding affinity towards calf thymus DNA, at pH 5; assay type: nucleic-acid assay; conditions: Bos taurus
Outline: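 Affinity for sonicated calf thymus DNA determined by ethidium bromide competition by fluorescence. Four cells were run together: buffer, DNA (1.5 μg/mL), and drug at 3 and 6 μg/mL plus DNA. Ethidium bromide (50 μg/mL of buffer) was added in aliquots, and apparent constants were derived from Scatchard plots of competition. Where a ligand fluoresces strongly when bound, direct fluorometric titration was used instead.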

L1210 [2] = assay: Dose required to inhibit the cloning efficiency to a factor of 0.37 after 24-h exposure to the drug; assay type: functional; conditions: Mus musculus, L1210, 24 h
Outline: (§1)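 Exponentially growing L1210 cells (1 × 10⁵/mL) in RPMI 1640 with 10% fetal calf serum were exposed to the drug for 24 h at 37 °C. They were then diluted to 250 and 500 cells/mL and plated in Noble agar. After 14 days at 37 °C in 5% CO2, colonies >0.2 mm were counted, in triplicate per concentration. CE37 (cloning efficiency reduced to 0.37) was read from dose-response curves.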

L1210 [3] = assay: Dose required to inhibit the cloning efficiency to a factor of 0.37 after 24-h exposure to the drug in L1210 cell; assay type: functional; conditions: Mus musculus, L1210, 24 h; outline: as §1

Row | EC50 (L1210 [1]) | K app (Calf thymus DNA) | Compound | EC37 (L1210 [2]) | EC37 (L1210 [3])
1 | 0.38 µg/mL | 300000 M⁻¹ | COc1ccc2[nH]c3ccc4cc[n+](C)cc4c3c2c1.[I-] | – | –
2 | > 1 µg/mL | 20000 M⁻¹ | Cl.Oc1ccc2[nH]c3c(ccc4cccnc43)c2c1 | > 1 µg/mL | –
3 | > 1 µg/mL | 100000 M⁻¹ | C[n+]1cccc2c3[nH]c4ccc(O)cc4c3ccc21.[I-] | > 1 µg/mL | –
4 | 0.06 µg/mL | 1.3e+06 M⁻¹ | CC(=O)[O-].Cc1c2cc[n+](C)cc2c(C)c2c1[nH]c1ccc(O)cc12 [ELLIPTINIUM ACETATE] | 0.013 µg/mL | –
5 | – | 100000 M⁻¹ | c1cnc2c(c1)ccc1c3ccccc3[nH]c12 | – | –
6 | > 1 µg/mL | 20000 M⁻¹ | C[n+]1ccc2c(ccc3c4ccccc4[nH]c23)c1.[I-] | > 1 µg/mL | –
7 | – | 100000 M⁻¹ | COc1ccc2[nH]c3c(ccc4cccnc43)c2c1 | – | –
8 | – | 60000 M⁻¹ | COc1ccc2[nH]c3c(ccc4c3ccc[n+]4C)c2c1 | – | –
9 | > 1 µg/mL | 1e+06 M⁻¹ | Cc1cc2c3cc(O)ccc3[nH]c2c2c[n+](C)ccc12.[I-] | > 1 µg/mL | –
10 | 0.12 µg/mL | 180000 M⁻¹ | C[n+]1ccc2ccc3[nH]c4ccc(O)cc4c3c2c1.[I-] | – | –
11 | > 1 µg/mL | 10000 M⁻¹ | C[n+]1cccc2c3[nH]c4ccccc4c3ccc21.[I-] | > 1 µg/mL | –
12 | > 1 µg/mL | 25000 M⁻¹ | COc1ccc2[nH]c3c4cc[n+](C)cc4ccc3c2c1.[I-] | > 1 µg/mL | –
13 | > 1 µg/mL | 100000 M⁻¹ | Cc1cc2c3ccccc3[nH]c2c2c[n+](C)ccc12.[I-] | > 1 µg/mL | –
14 | – | 100000 M⁻¹ | COc1ccc2[nH]c3c4c[n+](C)ccc4c(C)cc3c2c1 | – | –
15 | 0.544 µg/mL | 230000 M⁻¹ | CC(=O)[O-].Cc1c2cc[n+](C)cc2c(C)c2c1[nH]c1ccccc12 | – | 0.4 µg/mL
